Laboratory results: paper PMC6525002 (Cancer Management and Research, 2019)

What was measured:
[1] = tested on: human A431 tumor cells; settings: in vitro, cells with high expression of EGFR; cited from earlier work
[2] = Phase Ib pharmacokinetics, multi-dosing; assay type: in vivo, human
In short: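 Oral test compound, flat doses twice daily for 28 days. Plasma sampled before the first daily dose on Days 8, 9, 10, 22 and 29. On Day 15, sampling ran 0.05 h predose and 0.5, 1, 1.5, 2, 4, 6, 8, 10 and 12 h post-dose. Assay by LC-MS with multiple reaction monitoring, LLOQ 1 ng/mL. Parameters were calculated from individual concentration-time profiles.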

[3] = tested on: other investigated kinases; settings: in vitro; cited from earlier work
[4] = multi-dosing 100 mg twice daily, N=2
[5] = multi-dosing 100 mg twice daily, N=2, mean±SD
[6] = multi-dosing 200 mg twice daily, N=3, mean±SD
[7] = multi-dosing 300 mg twice daily, N=3, mean±SD
[8] = multi-dosing 400 mg twice daily, N=15, mean±SD
[9] = multi-dosing 500 mg twice daily, N=12, mean±SD
[10] = multi-dosing 650 mg twice daily, N=6, mean±SD

simotinib
inhibition of growth of human A431 tumor cells [1]: inhibits in a dose-dependent manner
T1/2, range over doses ([2]; 200–650 mg doses): 8 to 13 h
AUC0-∞ [2, 4]: 956.9 ng·h/mL
CL [2, 4]: 148.5 L/h
T1/2 [2, 4]: 6.2 h
Tmax [2, 4]: 1.0(0–2.0) h
Vd [2, 4]: 1323.3 L
AUC0-last [2, 5]: 920.4 ± 349.2 ng·h/mL
Cavg [2, 5]: 76.7 ± 29.1 ng/mL
Cmax [2, 5]: 130.3 ± 70.3 ng/mL
Cmin [2, 5]: 54.5 ± 32.1 ng/mL
Tmax ([2]; multi-dosing 200 mg twice daily, N=3): 4.0 (2.0–4.0) h
AUC0-last [2, 6]: 3,940.9±2,689.0 ng•hr/mL
AUC0-∞ [2, 6]: 6,571.6±3,241.2 ng•hr/mL
CL [2, 6]: 66.1 ± 45.1 L/h
Cavg [2, 6]: 328.4 ± 224.1 ng/mL
Cmax [2, 6]: 447.0 ± 258.8 ng/mL
Cmin [2, 6]: 207.0 ± 152.7 ng/mL
T1/2 [2, 6]: 9.6 ± 4.2 h
Vd [2, 6]: 1,050.0±1,020.6 L
Tmax ([2]; multi-dosing 300 mg twice daily, N=3): 1.5 (1.0–2.0) h
AUC0-last [2, 7]: 6,013.9±3,058.1 ng•hr/mL
AUC0-∞ [2, 7]: 9,728.6±1,648.2 ng•hr/mL
CL [2, 7]: 57.3 ± 29.1 L/h
Cavg [2, 7]: 501.2 ± 254.8 ng/mL
Cmax [2, 7]: 1,519.0±1,132.8 ng/mL
Cmin [2, 7]: 288.0 ± 117.4 ng/mL
T1/2 [2, 7]: 10.4 ± 7.8 h
Vd [2, 7]: 1,019.6±1,077.5 L
Tmax ([2]; multi-dosing 400 mg twice daily, N=15): 2.0 (0–8.0) h
AUC0-last [2, 8]: 5,245.7±2,194.4 ng•hr/mL
AUC0-∞ [2, 8]: 10,577.7±5,867.6 ng•hr/mL
CL [2, 8]: 99.5 ± 70.4 L/h
Cavg [2, 8]: 437.1 ± 182.9 ng/mL
Cmax [2, 8]: 767.9 ± 338.1 ng/mL
Cmin [2, 8]: 251.6 ± 127.0 ng/mL
T1/2 [2, 8]: 13.0 ± 11.8 h
Vd [2, 8]: 2,000.6±3,169.6 L
Tmax ([2]; multi-dosing 500 mg twice daily, N=12): 1.8 (1.0–6.0) h
AUC0-last [2, 9]: 7,819.8±1,942.3 ng•hr/mL
AUC0-∞ [2, 9]: 12,780.6±3,894.7 ng•hr/mL
CL [2, 9]: 67.7 ± 17.2 L/h
Cavg [2, 9]: 651.6 ± 161.9 ng/mL
Cmax [2, 9]: 1,396.0±534.8 ng/mL
Cmin [2, 9]: 378.3 ± 132.0 ng/mL
T1/2 [2, 9]: 8.4 ± 2.8 h
Vd [2, 9]: 811.3 ± 326.9 L
Tmax ([2]; multi-dosing 650 mg twice daily, N=6): 2.0 (1.5–8) h
AUC0-last [2, 10]: 4,615.7±1,599.7 ng•hr/mL
AUC0-∞ [2, 10]: 8,193.3±3,211.2 ng•hr/mL
CL [2, 10]: 156.3 ± 55.6 L/h
Cavg [2, 10]: 384.6 ± 133.3 ng/mL
Cmax [2, 10]: 650.8 ± 234.7 ng/mL
Cmin [2, 10]: 214.3 ± 84.8 ng/mL
T1/2 [2, 10]: 9.2 ± 1.9 h
Vd [2, 10]: 2,021.8±635.7 L
time to maximum concentration, range over doses ([2]; multiple dosing, 300, 400, 500, and 650 mg doses): 1.5 to 2.0 h
activity on other investigated kinases [3]: no significant activity
